Results reported in paper PMC4471785 (Cancer Science, 2015).

Columns and labels:
[1] = target: LAT1 (Homo sapiens, UniProt Q01650); test: Inhibition of DOX or Asp-DOX uptake into S2-LAT1 cells by amino acids; type: cell-based; conditions: 100 μmol/L amino acid, 2 min; for Inhibition of the uptake of Asp-DOX by amino acids: 20 μmol/L Asp-DOX; for Inhibition of the uptake of DOX by amino acids: 20 μmol/L DOX
How it was run: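 S2-LAT1 cells incubated 2 min with 20 μmol/L test compound, with or without 100 μmol/L Leu, Met, Phe, Asp, Glu or Gly. Uptake stopped by three cold DPBS washes. Internalised drug extracted with methanol and quantified by HPLC.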

[2] = tested on: MDR1-overexpressing MDCK cells; test: Bidirectional transport assay; type: in vitro ADME; conditions: 50 μg/mL
How it was run: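 MDCK-MDR1 cells grown in high-glucose DMEM with 10% FBS. Seeded at 2 × 10^5 cells per 1.12 cm2 on polycarbonate Transwell inserts (0.4-μm pores) and used after about 7 days. TEER checked first. After 20 min equilibration in HBSS with 25 mM HEPES, 50 μg/mL test compound was added to the apical or basolateral donor side at 37°C with 60 rpm shaking. Receiver sampled at 60 min for HPLC-fluorescence. PDR = Papp(B–A)/Papp(A–B); n = 3.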

[3] = tested on: H1299 (human non-small cell lung carcinoma cell line); test: MTT cytotoxicity, H1299; type: cell-based; conditions: 48 h
How it was run: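 Cells maintained in DMEM or RPMI-1640 with 10% FBS, penicillin and streptomycin at 37°C, 5% CO2. Seeded at 2000–4000 cells/well and grown 48 h, then exposed to test compound at 10, 20 or 50 μg/mL for 48 h. MTT (5 mg/mL stock, 20 μL per 100 μL) added for 2 h; absorbance read at 492 nm. Six repeats; inhibition rate computed from mean values.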

[4] = Pharmacokinetics in healthy mice; type: in vivo
How it was run: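 Healthy mice dosed 5 mg/kg via tail vein. Retrobulbar blood taken at 0, 2, 5, 10, 15, 30 min, 1, 2 and 4 h, mixed with 0.5 mM EDTA-PBS and spun at 1750 g for 15 min. Supernatant extracted with methanol, dried under nitrogen, reconstituted in mobile phase and analysed by HPLC. AUC0−t by non-compartmental i.v. bolus model.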

[5] = tested on: H1299 tumors; test: Biodistribution in H1299 tumor-bearing mice; type: in vivo; conditions: H1299 models; DOX versus Asp-DOX; 5 mg/kg i.v.; 1 h
[6] = tested on: HepG2 tumors; test: Biodistribution in HepG2 tumor-bearing mice; type: in vivo; conditions: HepG2 models; DOX-treated versus Asp-DOX-treated mice; 5 mg/kg i.v.; 1 h
How it was run: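 Male nude mice ([…], 4 weeks, 18–22 g) implanted s.c. above the right femoral joint with 1.0 × 107 HepG2, HCT116 or H1299 cells in 0.1 mL PBS, 3–5 per line. On day 20, with tumours about 100 mm3, 5 mg/kg given i.v. Killed 1 h later; tissues frozen in liquid nitrogen. Homogenates extracted twice with methanol (1-naphthol internal standard) for HPLC/MS; reported as % injected dose/g tissue.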

[7] = tested on: H1299 tumors; test: Therapy study, H1299 tumor model; type: in vivo, mice; conditions: 5 mg/kg i.v. twice a week
How it was run: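 Nude mice bearing s.c. HepG2 or H1299 xenografts, set up as in the biodistribution model, split into three groups once tumours reached 100 mm3. Groups given saline, doxorubicin or test compound at 5 mg/kg i.v. twice a week. Tumours measured twice weekly; volume = length × width²/2; volumes compared after 21 days of treatment.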

[8] = tested on: HepG2 (LAT1-positive); test: Cellular uptake in vitro, HepG2; type: cell-based, human; conditions: 2 h
How it was run: (§1)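 HepG2 or H1299 cells seeded at 1.5 × 10^5/well and grown 48 h. Then exposed to test compound at 0, 10, 20 or 50 μg/mL in serum-free medium for 2 h at 37°C, 5% CO2. Rinsed three times with cold DPBS and imaged by fluorescence (excitation 475 nm, 580 nm). Cells then extracted with methanol and sonicated 10 min; supernatant quantified by HPLC/MS.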

[9] = tested on: H1299 (LAT1-negative); test: Cellular uptake in vitro, H1299; type: cell-based, human; conditions: 2 h
How it was run: as §1

Chain of LAT1 (Q01650 whole entry): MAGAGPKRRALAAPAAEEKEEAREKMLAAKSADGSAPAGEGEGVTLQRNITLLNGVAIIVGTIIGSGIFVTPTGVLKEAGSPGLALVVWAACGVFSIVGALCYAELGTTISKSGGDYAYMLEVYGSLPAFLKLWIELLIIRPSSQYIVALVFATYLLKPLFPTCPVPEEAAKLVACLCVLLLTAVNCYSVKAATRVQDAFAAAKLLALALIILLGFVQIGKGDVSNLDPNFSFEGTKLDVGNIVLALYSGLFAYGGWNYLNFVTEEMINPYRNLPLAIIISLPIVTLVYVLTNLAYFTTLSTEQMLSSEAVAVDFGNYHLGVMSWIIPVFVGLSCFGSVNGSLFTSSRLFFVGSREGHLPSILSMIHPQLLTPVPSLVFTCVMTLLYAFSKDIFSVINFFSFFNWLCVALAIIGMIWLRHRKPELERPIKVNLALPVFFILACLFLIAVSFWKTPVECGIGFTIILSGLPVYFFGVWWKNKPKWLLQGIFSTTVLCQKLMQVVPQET
Chain of LAT1 (P08195 102-630 partner): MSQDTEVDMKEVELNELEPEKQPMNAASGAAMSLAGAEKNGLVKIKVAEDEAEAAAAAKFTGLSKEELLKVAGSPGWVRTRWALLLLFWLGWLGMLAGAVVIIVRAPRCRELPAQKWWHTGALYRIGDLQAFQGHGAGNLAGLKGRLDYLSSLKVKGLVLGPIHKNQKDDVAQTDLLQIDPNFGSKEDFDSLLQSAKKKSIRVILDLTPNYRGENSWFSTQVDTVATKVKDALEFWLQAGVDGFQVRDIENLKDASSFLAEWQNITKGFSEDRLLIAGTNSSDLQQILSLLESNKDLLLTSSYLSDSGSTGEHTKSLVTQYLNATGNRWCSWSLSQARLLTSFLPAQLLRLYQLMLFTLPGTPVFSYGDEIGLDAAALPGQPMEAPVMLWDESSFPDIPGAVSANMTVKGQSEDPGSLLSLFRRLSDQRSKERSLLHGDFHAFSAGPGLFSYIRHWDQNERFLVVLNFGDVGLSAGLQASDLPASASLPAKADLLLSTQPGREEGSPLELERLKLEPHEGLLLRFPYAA

C[C@H](N)C(=O)O [Ala]
Inhibition of the uptake of Asp-DOX by amino acids [1]: no inhibition
Inhibition of the uptake of DOX by amino acids [1]: neither 100 μmol/L Leu, Met, or Phe, nor 100 μmol/L Ala, Glu, or Gly inhibited

COc1cccc2c1C(=O)c1c(O)c3c(c(O)c1C2=O)C[C@@](O)(C(=O)CO)C[C@@H]3O[C@H]1C[C@H](N)[C@H](O)[C@H](C)O1 [DOX, doxorubicin]
PDR (efflux rate, Papp(B–A):Papp(A–B)) [2]: 13.01 ± 1.425
Papp A–B ([2]; apical to basolateral, 60 min): 0.53 ± 0.093 10^−6 cm/s
Papp B–A ([2]; basolateral to apical, 60 min): 6.63 ± 0.328 10^−6 cm/s
IC50 [3]: 36.51 μg/ml μg/mL
t1/2 ([4]; 5 mg/kg i.v. (tail vein), blood): 15.12 min
AUC0−t ([4]; 5 mg/kg i.v., 0-4 h): 158.894 µg·min/mL
Drug levels in tissues [5]: higher than that of Asp-DOX in all tissues
Drug levels in heart, liver, and lung [6]: significantly higher
Antitumor effect [7]: stronger than that of Asp-DOX and saline
Uptake ([8]; dose 10 μg/mL): 0.21 ± 0.030 µg/mL
Uptake ([8]; dose 20 μg/mL): 0.44 ± 0.032 µg/mL
Uptake ([8]; dose 50 μg/mL): 0.70 ± 0.079 µg/mL
Uptake ([9]; dose 10 μg/mL): 0.20 ± 0.059 µg/mL
Uptake ([9]; dose 20 μg/mL): 0.33 ± 0.019 µg/mL
Uptake ([9]; dose 50 μg/mL): 0.69 ± 0.055 µg/mL

N[C@@H](CCC(=O)O)C(=O)O [Glu]
Inhibition of the uptake of Asp-DOX by amino acids [1]: no inhibition
Inhibition of the uptake of DOX by amino acids [1]: neither 100 μmol/L Leu, Met, or Phe, nor 100 μmol/L Ala, Glu, or Gly inhibited

NCC(=O)O [Gly]
Inhibition of the uptake of Asp-DOX by amino acids [1]: no inhibition
Inhibition of the uptake of DOX by amino acids [1]: neither 100 μmol/L Leu, Met, or Phe, nor 100 μmol/L Ala, Glu, or Gly inhibited

CC(C)C[C@H](N)C(=O)O [Leu, leucine]
Inhibition of the uptake of Asp-DOX by amino acids [1]: strongly inhibited
Inhibition of the uptake of DOX by amino acids [1]: neither 100 μmol/L Leu, Met, or Phe, nor 100 μmol/L Ala, Glu, or Gly inhibited

CSCC[C@H](N)C(=O)O [Met, methionine]
Inhibition of the uptake of Asp-DOX by amino acids [1]: strongly inhibited
Inhibition of the uptake of DOX by amino acids [1]: neither 100 μmol/L Leu, Met, or Phe, nor 100 μmol/L Ala, Glu, or Gly inhibited

N[C@@H](Cc1ccccc1)C(=O)O [Phe, phenylalanine]
Inhibition of the uptake of Asp-DOX by amino acids [1]: strongly inhibited
Inhibition of the uptake of DOX by amino acids [1]: neither 100 μmol/L Leu, Met, or Phe, nor 100 μmol/L Ala, Glu, or Gly inhibited
